# Screens: PubChem BioAssay, several laboratories
# HTRA1 inhibitor: inhibitors of human serine peptidase HTRA1; Q92743; recombinant HTRA1, FP-rhodamine activity-based probe, fluorescence polarization; inhibition, % at 5.96 µM; 340,000 tested, 0.5% active; in the data active = inhibition above about 36%;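 note: 0% = enzyme with DMSO and 100% = wells lacking enzyme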
# Target sequence (Q92743 whole entry, looked up): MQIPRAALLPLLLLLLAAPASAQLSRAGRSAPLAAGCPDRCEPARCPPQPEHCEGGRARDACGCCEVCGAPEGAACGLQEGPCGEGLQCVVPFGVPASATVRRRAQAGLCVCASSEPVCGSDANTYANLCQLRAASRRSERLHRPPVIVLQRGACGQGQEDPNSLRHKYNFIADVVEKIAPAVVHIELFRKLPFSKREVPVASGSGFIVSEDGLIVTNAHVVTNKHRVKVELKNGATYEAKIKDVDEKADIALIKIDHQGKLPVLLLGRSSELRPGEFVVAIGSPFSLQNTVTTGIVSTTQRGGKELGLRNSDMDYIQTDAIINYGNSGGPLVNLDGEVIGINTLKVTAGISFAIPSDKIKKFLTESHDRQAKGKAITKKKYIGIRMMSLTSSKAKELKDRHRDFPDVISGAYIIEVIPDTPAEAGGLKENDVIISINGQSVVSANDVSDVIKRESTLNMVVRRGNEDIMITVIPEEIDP
# GASC-1 inh: human JMJD2C demethylase inhibition; Q9H3R0; GST-JMJD2C(1-420) H3K9me3 demethylation, DELFIA europium; inhibition, % at 2.35 µM; 330,000 tested, 0.069% active;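 active = more than half of a compound's replicate wells show inhibition beyond 50%, single wells judged on their own value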;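 note: signal counts dimethyl H3K9 product captured on neutravidin plate; 0% = median of DMSO wells and 100% = 0.3 times that DMSO median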
# SIAE inh: human SIAE inhibition, primary screen | 370,000 tested, 0.69% active | inhibition, % at 9.66 µM | SIAE FP-Rh probe binding, fluorescence polarization | AID 1053197 | Q9HAT2;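 active = inhibition above a cutoff: mean of compounds within the control limits plus 3 SD of those, cut at about 17% in these data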;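 note: 0% = plate median of compound wells and 100% = probe without SIAE protein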
# PRMT1 FP inh: blocks human protein arginine methyltransferase 1 | recombinant PRMT1, activity-based probe fluorescence polarization | inhibition, % at 2.79 µM | 370,000 tested, 1.3% active | AID 652257;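 active = inhibition above about 21% made by adding two undisclosed values, limit read from the data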
# ABHD4 inh: inhibits mouse alpha/beta hydrolase domain 4; Q8VD66; purified mABHD4, FP-Rh probe fluorescence polarization; inhibition, % at 8.92 µM; 370,000 tested, 0.54% active; AID 720543;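 active = inhibition exceeding the mean over every tested compound plus 3 SD, cut at about 30% in these data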;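 note: 0% = plate median of compound wells and 100% = S159A mutant with DMSO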
#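 Assay system: mABHD4 protein; medium: HEPES pH 7.0, NaCl, Pluronic buffer; dosing: 8.92 µM, single dose; schedule: 45 min + 60 min at 25 °C; signal: FP readout, ex 525 nm / em 598 nm; read-out: normalized percent inhibition of probe labeling; repeats: single replicate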
# PRMT1 confirm: confirmation of human PRMT1 inhibitors. shares compounds with PRMT1 FP inh. recombinant His-PRMT1, activity-based probe fluorescence polarization. inhibition, % at 2.79 µM. 3,300 tested, 42% active. AID 687036;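 active = mean inhibition across replicates above the hit cutoff derived for the earlier primary screen, cut at about 22% in these data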
# Active calls of the source: *; . = not tested or not shown. Most compounds without a hit are left out; they make up all but 2.4% or so of the library.
SMILES,HTRA1 inhibitor,GASC-1 inh,SIAE inh,PRMT1 FP inh,ABHD4 inh,PRMT1 confirm
Cc1cc(/C=C2\Sc3ccccc3N2C)cc(C)[n+]1CC1CCCO1 (stereo not drawn),.,.,-1,100*,-7,-1
O=C(CC1Sc2ncnn2C1=O)Nc1ccccc1 (stereo not drawn),-2,-18,11,77*,-4,74*
CC(=O)N1CCN(c2cc(C)nc3nc(C)nn23)CC1,.,.,6,-3,4,.
NC(=O)NC(=O)CC1S/C(=N/N=C2\CSC(=O)N2)NC1=O (stereo not drawn),-2,-9,-6,45*,0,33*
O=c1c2ccccc2sn1-c1ccccc1F,1,.,9,89*,4,96*
CC(C)N1CC=C2C(C#N)=C(N)C(C#N)(C#N)C(c3ccccc3)C2C1 (stereo not drawn),-1,-19,8,37*,9,33*
S=c1[nH]nc(-c2cc(-c3ccco3)[nH]n2)n1-c1cccc2ccccc12,-6,6,2,36*,13,33*
O=C(CCCC1=NS(=O)(=O)c2ccccc2N1)N1CCN(c2ccccc2Cl)CC1,.,.,-2,-3,1,.
CC(=O)NC(c1ccccc1)c1nc(-c2cnc3ccccc3c2)cs1 (stereo not drawn),.,.,-4,6,-3,.
CC(C(=O)OCC(=O)c1ccc([N+](=O)[O-])cc1)N1C(=O)C2C3C=CC(C3)C2C1=O (stereo not drawn),11,6,1,28*,-7,4
Cc1c(CCOC(=O)c2ccc(Cl)cc2Cl)sc[n+]1CC(=O)c1ccc(Br)cc1,-23,-8,-1,7,29,.
Cc1cc2c(cc1C)/C(=C\C(N)=O)NC(C)(C)C2,-2,-15,5,26*,-4,34*
COc1ccc(CC(=O)Nc2ncc([N+](=O)[O-])s2)cc1OC,6,5,-7,47*,5,21
CN1CCN(C2=C(NS(=O)(=O)c3cccs3)C(=O)c3ccccc3C2=O)CC1,1,-5,-3,-4,3,.
Cc1cccc(C)c1NC(=O)C1(C)CN(S(C)(=O)=O)CC(=O)N1CCCN1CCOCC1 (stereo not drawn),.,.,3,2,-1,.
CC(=O)Nc1ccc(-c2ccnc3c2CC(C(=O)NCc2cccc(Cl)c2)O3)cc1 (stereo not drawn),.,.,2,-3,-3,.
O=C(NC(=S)NC(=O)c1ccccc1F)c1ccccc1F,-1,5,-5,28*,-2,2
CN1C(=O)c2cc(NC(=O)Nc3ccccc3)ccc2OC[C@H]2O[C@@H](CC(=O)NC3CCC3)CC[C@@H]21,.,.,-2,7,12,.
O=C(CCl)NC1CCCCN(Cc2ccc(OC(F)(F)F)cc2)C1=O (stereo not drawn),.,.,5,1,2,.
COc1ccc(-c2ccc(C(c3c(C)[nH][nH]c3=O)c3c(C)[nH][nH]c3=O)o2)c([N+](=O)[O-])c1,6,.,7,4,11,.
COC(=O)[C@@]1(Cc2ccccc2)[C@H]2C(=O)N(C)C(=O)[C@H]2[C@H]2CN=C(SCC(=O)c3ccccc3)N21,-1,.,-1,45*,1,33*
CNC(=O)/C=C1\NC(C)(C)Cc2ccccc21,0,-4,0,41*,-15,55*
NS(=O)(=O)c1ccc(Sc2nc3ccccc3s2)c([N+](=O)[O-])c1,-6,1,6,-2,-11,.
COCc1[nH]c(=S)c(C#N)cc1C(=O)OC,-5,-14,3,35*,12,11
CSc1nnc(N2C(=O)C(O)=C(C(=O)c3ccco3)C2c2cccc(Cl)c2)s1 (stereo not drawn),-18,6,-12,30*,-20,18
COc1ccc(N2CSC3=C(C#N)C(c4cc(OC)c(OC)cc4OC)CC(=O)N3C2)c(OC)c1 (stereo not drawn),9,2,6,39*,22,63*
CCOC(=O)C1=C(C)NC(C)=C(C(=O)OCC)C1c1cccc([N+](=O)[O-])c1,-10,.,12,-2,9,.
CC(C)CNC(=O)C1(C)CCCN1C(=O)c1ccncc1 (stereo not drawn),.,.,-7,-5,0,.
